Source: ChEMBL document CHEMBL1140891, “Design, synthesis and biological evaluation of novel stilbene-based antitumor agents” (Bioorg Med Chem, 2009)
The source made the active and inactive calls. The rule behind the calls is not given here.

Key:
MIA PaCa-2 = experiment: Cytotoxicity against human MIAPaCa2 cells after 48 hrs by alamar blue assay; format: functional, cell-based; settings: MIA PaCa-2, 48 h
Method in brief: (§1)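 MDA-MB231, MiaPaCa2 and SNU423 cells (ATCC) were grown in DMEM, and UCI-101 cells in IMDM. Both media had 10% FBS plus penicillin/streptomycin/glutamine, under 5% CO2. Cells were treated for 48 h at seven concentrations from 0 to 3.0. Alamar Blue was added at 1/10 volume and OD was read at 570 and 600 nm. % growth inhibition versus untreated cells used extinction-coefficient formula; IC50 from three experiments.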

SNU-423 = experiment: Cytotoxicity against human SNU423 cells after 48 hrs by alamar blue assay; format: functional, cell-based; settings: SNU-423, 48 h; method in brief: as §1
MDA-MB-231 = experiment: Cytotoxicity against human MDA-MB-231 cells after 48 hrs by alamar blue assay; format: functional, cell-based; settings: MDA-MB-231, 48 h; method in brief: as §1
[1] = Cytotoxicity against human UCI101 cells after 48 hrs by alamar blue assay; format: functional, cell-based; settings: UCI101, 48 h; method in brief: as §1
[2] = Solubility in water; format: physicochemical
[3] = Inhibition of tubulin without microtubule associated protein polymerization at 5 uM after 60 mins
HL-60 = experiment: Induction of apoptosis in human HL60 cells by flow cytometry; format: functional, cell-based

With `COc1cc(/C=C\c2ccc3[nH]ccc3c2)cc(OC)c1` the IC50 (MIA PaCa-2) was 200 nM, the IC50 (SNU-423) was 700 nM and the IC50 (MDA-MB-231) was 250 nM. The IC50 [1] was 250 nM.

With `COc1ccc(/C=C\c2ccc3[nH]ccc3c2)cc1N` the IC50 [1] was 5000 nM.

`COc1cc(/C=C\c2ccc(OC)c(NC(=O)OCCN3CCOCC3)c2)cc(OC)c1` [listing 1 of 2 here] gave an IC50 (SNU-423) of 5000 nM and an IC50 [1] of 5000 nM.

`COc1cc(/C=C\c2ccc3cc[nH]c3c2)cc(OC)c1` showed an IC50 (MIA PaCa-2) of 200 nM, an IC50 (SNU-423) of 700 nM and an IC50 (MDA-MB-231) of 250 nM. The IC50 [1] was 250 nM.

For `COc1cc(/C=C\c2ccc(OC)c(N)c2)cc(OC)c1.O=C(O)C(=O)O`, the solubility [2] was less than 1000 µg/mL.

`COc1ccc(/C=C\c2cc(OC)c(OC)c(OC)c2)cc1O` [COMBRETASTATIN A4] showed an IC50 (MIA PaCa-2) of 8 nM, an IC50 (SNU-423) of 6 nM and an IC50 (MDA-MB-231) of 4 nM. It also gave an IC50 [1] of 2 nM.

With `COc1cc(/C=C\c2ccc3c(ccn3C)c2)cc(OC)c1` the IC50 (MIA PaCa-2) was 80 nM, the IC50 (SNU-423) was 30 nM and the IC50 (MDA-MB-231) was 80 nM. It also gave a solubility [2] of less than 1000 µg/mL and an IC50 [1] of 40 nM.

`COc1cc(/C=C\c2ccc3ccn(C)c3c2)cc(OC)c1` showed an IC50 [1] of 220 nM.

For `COc1cc(/C=C\c2ccc(OC)c(NC(=O)OCCOCCOCCO)c2)cc(OC)c1`, the IC50 [1] was greater than 10000 nM.

Compound `COc1cc(/C=C\c2ccc(OC)c(NC(=O)NCCN3CCOCC3)c2)cc(OC)c1` has an IC50 [1] greater than 10000 nM.

With `COc1cc(O)cc(/C=C\c2ccc(OC)c(N)c2)c1` the IC50 (MIA PaCa-2) was 700 nM, the Activity [3] was “Active” and the IC50 (SNU-423) was 2000 nM. The IC50 (MDA-MB-231) was 800 nM and the IC50 [1] was 800 nM.

In the case of `COc1cc(/C=C\c2ccc3[nH]cnc3c2)cc(OC)c1`, the IC50 (MIA PaCa-2) is reported as 800 nM, the IC50 (SNU-423) is reported as 1000 nM and the IC50 (MDA-MB-231) is reported as 800 nM. For the same compound, the IC50 [1] was 260 nM.

For `CCOc1cc(/C=C\c2ccc(OC)c(N)c2)cc(OC)c1`, the Activity [3] was “Active” and the IC50 [1] was 80 nM.

`C=CCOc1cc(/C=C\c2ccc(OC)c(N)c2)cc(OC)c1` showed an IC50 [1] of 200 nM.

With `COc1cc2c(c(OC)c1OC)-c1ccc(OC)c(=O)cc1[C@@H](NC(C)=O)CC2` [COLCHICINE] the IC50 (MIA PaCa-2) was 25 nM, the Activity [3] was “Active” and the IC50 (SNU-423) was 25 nM. It also gave an IC50 (MDA-MB-231) of 20 nM and an IC50 [1] of 30 nM.

For `COc1cc(/C=C\c2ccc(OC)c(O)c2)cc(OC)c1`, the IC50 (HL-60) was 30 nM, the IC50 (SNU-423) was 15 nM and the IC50 [1] was 30 nM.

Compound `COc1cc(/C=C\c2ccc(OC)c(N)c2)cc(OC)c1` [listing 1 of 2 here] has a solubility [2] of less than 1000 µg/mL.

In the case of `COc1cc(/C=C\c2ccc(OC)c(N)c2)cc(OCCO)c1`, the IC50 (MIA PaCa-2) is reported as 180 nM, the IC50 (SNU-423) is reported as 200 nM and the IC50 (MDA-MB-231) is reported as 80 nM. For the same compound, the IC50 [1] was 150 nM.

For `COc1cc(/C=C\c2ccc(OC)c(NC(=O)OCCN3CCOCC3)c2)cc(OC)c1.O=C(O)C(=O)O`, the solubility [2] was 5900 µg/mL.

In the case of `COc1cc(/C=C\c2ccc(OC)c(N)c2)cc(OC)c1` [listing 2 of 2 here], the Activity [3] is reported as “Active”.

Compound `CC[C@]1(O)C[C@H]2CN(CCc3c([nH]c4ccccc34)[C@@](C(=O)OC)(c3cc4c(cc3OC)N(C=O)[C@H]3[C@@](O)(C(=O)OC)[C@H](OC(C)=O)[C@]5(CC)C=CCN6CC[C@]43[C@@H]65)C2)C1` [VINCRISTINE] has an IC50 (MIA PaCa-2) of 15 nM, an IC50 (SNU-423) of 10 nM and an IC50 (MDA-MB-231) of 15 nM. It also gave an IC50 [1] of 20 nM.

With `COc1ccc(/C=C\c2ccc3c(ccn3C)c2)cc1N` the solubility [2] was less than 1000 µg/mL and the IC50 [1] was 200 nM.

In the case of `COc1cc(/C=C\c2ccc(OC)c(N)c2)cc(OC(C)C)c1`, the IC50 [1] is reported as 100 nM.

Compound `COc1cc(/C=C\c2ccc(OC)c(NC(=O)OCCN3CCOCC3)c2)cc(OC)c1` [listing 2 of 2 here] has a solubility [2] of less than 1000 µg/mL.

`COc1cc(/C=C\c2ccc(OC)c(N)c2)cc(OCC(=O)O)c1` showed an IC50 [1] greater than 10000 nM.

`COc1cc(/C=C\c2ccc(OC)c(N)c2)cc(OC)c1.Cl` showed an IC50 (MIA PaCa-2) of 40 nM, an IC50 (HL-60) of 30 nM and an IC50 (SNU-423) of 30 nM. For the same compound, the IC50 (MDA-MB-231) was 30 nM, the solubility [2] was 6000 µg/mL and the IC50 [1] was 30 nM.
